PAFAH1B2 FP inh: blocks human PAF acetylhydrolase 1b catalytic subunit 2. hit rate 1.2% among 340,000. P68402. recombinant PAFAH1B2, FP-rhodamine activity probe, fluorescence polarization. inhibition, % at 3.39 µM;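 active = inhibition above the mean of all tested compounds plus 3 SD, cut at about 24% in these data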
Target sequence (P68402 whole entry, looked up): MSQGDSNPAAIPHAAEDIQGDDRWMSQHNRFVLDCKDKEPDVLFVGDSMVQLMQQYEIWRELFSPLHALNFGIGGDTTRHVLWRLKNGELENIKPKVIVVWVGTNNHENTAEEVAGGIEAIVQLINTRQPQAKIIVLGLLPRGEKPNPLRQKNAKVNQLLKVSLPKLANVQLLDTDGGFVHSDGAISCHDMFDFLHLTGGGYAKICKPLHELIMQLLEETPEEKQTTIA
PAFAH2 FP inh: inhibitors of human PAFAH2 | hit rate 0.99% among 340,000 | Q99487 | recombinant PAFAH2, FP-rhodamine activity probe, fluorescence polarization | inhibition, % at 3.39 µM | AID 492956;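 active = inhibition above the mean over all tested compounds plus 3 SD, cut at about 30% in these data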;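 also: inhibitors block probe labeling of enzyme so polarization drops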
PAFAH1B3 FP inh: blocks human PAF acetylhydrolase 1B catalytic subunit 3. inhibition, % at 3.39 µM. recombinant PAFAH1B3, FP-rhodamine probe, fluorescence polarization. Q15102. hit rate 0.28% among 340,000;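 active = inhibition above the screen-wide average of all tested compounds plus 3 SD, cut at about 25% in these data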
ASAP1 GAP inh: blocks human ASAP1-stimulated Arf1 GTP hydrolysis; AID 624377; GDP FP detection; hit rate 0.19% among 360,000; inhibition, % at 16.5 µM; Q9ULH1; in the data active = inhibition above about 25%
ARFGAP1 inhibitor: inhibitors of rat ARFGAP1; Q62848; Arfgap1-stimulated ARF1 GTP hydrolysis, GDP FP detection; inhibition, % at 16.5 µM; hit rate 0.26% among 360,000;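 active = inhibition above a per-plate limit, mean inhibition of low control wells plus 3 SD, cut at about 25% in these data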
Target sequence (Q62848 1-136 limits assumed): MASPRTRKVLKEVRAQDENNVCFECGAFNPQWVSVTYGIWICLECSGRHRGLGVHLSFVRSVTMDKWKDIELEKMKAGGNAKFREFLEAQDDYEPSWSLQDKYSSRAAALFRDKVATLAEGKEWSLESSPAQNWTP
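System: truncated rat Arfgap1 GAP domain / Medium: HEPES-based buffer, pH 7.5 / Also added: N-terminally truncated human ARF1-GTP substrate / Incubation: enzyme reaction 120 min at 25 °C after 20 min preincubation / Measured by: FP of antibody-bound GDP Alexa 633 tracer, ex 620/em 688 nm / Replicates: singlicate, each compound tested once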
pPAFAH FP inh: inhibitors of human plasma PAF acetylhydrolase (pPAFAH) | Q13093 | recombinant pPAFAH, FP-rhodamine probe fluorescence polarization | inhibition, % at 3.39 µM | hit rate 1.5% among 330,000 | AID 463082;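 active = inhibition above the mean inhibition across the screen plus 3 SD, cut at about 25% in these data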;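 also: inhibitors block binding of the rhodamine activity-based probe so polarization drops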
ASAP1 GAP conf: ASAP1 inhibition confirmed; shares compounds with ASAP1 GAP inh; ASAP1-stimulated Arf1 GTPase, GDP fluorescence polarization; inhibition, % at 16.5 µM; hit rate 37% among 620; AID 624431;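 active = mean inhibition over triplicates exceeds the hit threshold derived for the earlier primary screening run, cut at about 25% in these data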
Hits are given with their value; n = inactive; x = no result shown; ! = not active in a repeat. Shown are actives, neighbours in structure and some others; about 2.8% of the full set was active somewhere.

SMILES | PAFAH1B2 FP inh | PAFAH2 FP inh | PAFAH1B3 FP inh | ASAP1 GAP inh | ARFGAP1 inhibitor | pPAFAH FP inh | ASAP1 GAP conf
COC(=O)[C@]12C[C@H](CC(=O)N3CCOCC3)C(=O)N(Cc3ccc4c(c3)OCO4)C1=C[C@H](COCc1ccccc1)O[C@@H]2C | x | x | x | n | n | x | x
CC1(C)Cc2nc3sc4c(=O)n(CC(=O)NCc5ccco5)cnc4c3cc2CO1 | n | n | n | 25 | n | n | n
Cc1cccc(NC(=O)CSc2nnc(-c3ccco3)c(-c3ccco3)n2)c1 | n | n | n | n | n | x | x
CC(C)(C)OC(=O)N1CCCN(C(c2ccnc3ccccc23)c2nnnn2-c2ccc3c(c2)OCCO3)CC1 (centres undefined) | x | x | x | n | n | x | x
N#Cc1c(NCc2ccccc2)ccnc1Cl | n | n | n | n | n | n | x
Cc1ccc(C(=O)NCC2CCCO2)cc1S(=O)(=O)N1CCCCC1 (centres undefined) | n | n | n | n | n | n | x
CN(Cc1ccccc1)C(=O)c1ccc(NC(=O)Cc2ccc([N+](=O)[O-])cc2)cc1 | n | n | n | n | n | n | x
CCn1nc(NC(=O)c2ccncc2)c2cc3ccc(C)cc3nc21 | n | n | n | 24.7 | n | n | n
CCOC(=O)C1CCCN(C(=O)c2cccc(S(=O)(=O)N(Cc3ccccc3)c3ccccc3OC)c2)C1 (centres undefined) | n | n | n | 29.3 | n | n | n
COc1ccc(Cl)cc1NC(=O)NN1CCN(C)CC1 | n | n | n | n | n | n | x
CCCC1NC(=O)c2cccnc2-n2c1nc1ccc(C)cc1c2=O (centres undefined) | x | x | x | n | n | x | x
O=C(c1ccc(CS(=O)Cc2ccc(Cl)cc2)o1)N1CCN(C2CCCCC2)CC1 (centres undefined) | x | x | x | n | n | x | x
CCCCCCCCCCCC(=O)c1c(O)cccc1O | n | n | n | 28.0 | n | n | n
CCC(=O)[C@@]1(C)[C@H](C)C[C@H]2[C@@H]3CCC4=CC(=O)C=C[C@]4(C)[C@H]3[C@@H](O)C[C@@]21C | n | n | n | n | n | n | x
C[C@H](CCC(=O)OCc1cn(CC(=O)c2ccc(O)cc2)nn1)C1CC[C@H]2[C@@H]3CC[C@@H]4C[C@H](O)CC[C@]4(C)[C@H]3C[C@H](O)[C@]12C (some centres undefined) | n | n | n | 29 | n | x | n
O=C(COC(=O)c1ccccn1)NCc1ccc(Cl)cc1Cl | n | n | n | n | n | n | x
COc1ccc(C(=O)Nc2ccc(Cl)cc2C(=O)NCc2ccco2)cc1 | n | n | n | 27.2 | n | n | n
Cc1occc1-c1nnc(SCC(=O)NCc2cccs2)n1-c1ccc(F)cc1 | n | n | n | 26 | n | n | n
O=C(Oc1ccc(C(=S)N2CCOCC2)cc1)c1ccccc1 | n | n | n | n | n | n | x
Cn1cc(SCC(=O)NC2CCCCC2)c2ccccc21 | n | n | n | 26.7 | n | n | n
O=C(Nc1ccc([N+](=O)[O-])cc1)Nc1ccc(OC(F)F)c(Cl)c1 | n | n | n | 27 | n | n | n
OCCCNc1cc(-c2ccnc(Nc3cccc(Cl)c3)n2)ccn1 | n | n | n | 27 | n | n | n
COc1ccc(/C=C2/Sc3ccc(C(=O)NCCCN4CCOCC4)cc3NC2=O)cc1OC | n | n | n | 31.9 | n | n | 89.4
O=C(Nn1cnnc1)c1cc(-c2ccccn2)nc2ccccc12 | n | n | n | n | n | n | x
O=C(c1cc([N+](=O)[O-])ccc1N1CCOCC1)N1CCN(S(=O)(=O)c2cc(Cl)ccc2Cl)CC1 | n | n | n | n | n | n | x
Cc1cccc(C)c1NC(=O)C(c1ccncc1)n1c(=O)c(-c2cc3ccccc3[nH]2)nc2ccccc21 (centres undefined) | x | x | x | n | n | x | x
CC(/C=C/c1ccccc1)=N\NC(=O)CNC(=O)c1ccccc1Cl | n | n | n | 25 | n | n | n
CC(NC(=O)c1ccc(CS(=O)(=O)c2ccc(Cl)cc2)o1)c1ccc2c(c1)OCCO2 (centres undefined) | n | n | n | 27 | n | n | n
CN(C)S(=O)(=O)c1cc(C(=O)Nc2ccccc2C(=O)NC2CC2)ccc1Cl | n | n | n | n | n | n | x

High-throughput results as filed in PubChem BioAssay.
